ChEMBL document CHEMBL3272319, “Alkyl streptozotocin analogues with improved biological activities” (J Med Chem, 1976)

What was measured:
Mus musculus [1] = assay: Toxicity in ICR mouse allografted with mouse S180A assessed as mortality at 50 mg/kg, ip qd for 5 days; type: organism-based; design: dose 50 mg/kg, route intraperitoneal; conditions: in vivo, 120 h
Summary of the method: (§1)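 Ascites Sarcoma 180 (1 × 10^7 cells) implanted into ICR mice, six per group; compound in saline ip once daily days 1-5; sacrifice on day 7; total packed cell volume (ascites volume × PCV) compared with controls as T/C %; mortality recorded.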

Mus musculus [2] = assay: Toxicity in BDF1 mouse allografted with mouse L1210 cells assessed as mortality at 100 mg/kg, ip qd for 5 days; type: organism-based; design: dose 100 mg/kg, route intraperitoneal; conditions: in vivo, 120 h
Summary of the method: (§2)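 L1210 (1 × 10^5 cells) implanted into BDF1 mice, six per group; compound in saline ip once daily days 1-5; effect read as % increase in life span, ILS = [(treated life span/control life span) − 1] × 100.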

[3] = Antitumor activity against mouse S180A allografted in ICR mouse assessed as tumor growth at 50 mg/kg, ip qd for 5 days measured on day 7 relative to control; type: functional; conditions: route intraperitoneal
Summary of the method: (§3)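 Ascites Sarcoma 180 (1 × 10^7 cells) implanted into ICR mice, six animals per group. Five daily ip injections in saline (days 1–5). Sacrificed day 7. T/C % computed from total packed cell volume (ascites volume × PCV) vs controls. Grades: 100-66 = -, 65-41 = +, 40-11 = ++, 10-0 = +++.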

Rattus norvegicus [4] = assay: Diabetogenic activity in iv dosed Wistar rat assessed as increase in blood sugar level administered as single dose by glucose oxidase method; type: ADME, organism-based; conditions: in vivo
Summary of the method: (§4)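 Male Wistar rats, about 200 g, five per group, fasted 16 h. Single iv dose into the femoral vein in physiological saline, equimolar across compounds. Caudal-vein blood sampled at set times over 24 h. Sugar measured by glucose oxidase.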

Ehrlich [5] = assay: Antitumor activity against mouse EAC allografted in ICR mouse assessed as tumor growth at 125 mg/kg, ip qd for 5 days measured on day 7 relative to control; type: functional; conditions: route intraperitoneal
Summary of the method: (§5)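 Ehrlich ascites carcinoma (1 × 10^7 cells) implanted into ICR mice, six per group. Drug in saline ip, qd days 1–5. Mice killed day 7. Total packed cell volume = ascites volume × % packed cell volume; T/C % = TPCV treated/control × 100. Activity graded from T/C.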

L1210 [6] = assay: Antitumor activity against mouse L1210 cells allografted in BDF1 mouse assessed as increase in host lifespan at 100 mg/kg, ip qd for 5 days relative to control; type: functional; conditions: 120 h, route intraperitoneal; summary of the method: as §2
Mus musculus [7] = assay: Toxicity in ICR mouse allografted with mouse EAC assessed as mortality at 125 mg/kg, ip qd for 5 days; type: organism-based; design: dose 125 mg/kg, route intraperitoneal; conditions: in vivo, 120 h
Summary of the method: (§6)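 Ehrlich ascites carcinoma (1 × 10^7 cells) implanted into ICR mice, six per group; compound ip daily for 5 days; mice sacrificed day 7; tumour burden as total packed cell volume (ascites volume × PCV), T/C % vs controls; mortality recorded.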

[8] = Antitumor activity against mouse S180A allografted in ICR mouse assessed as tumor growth at 25 mg/kg, ip qd for 5 days measured on day 7 relative to control; type: functional; conditions: route intraperitoneal; summary of the method: as §3
Mus musculus [9] = assay: (§7) Acute toxicity in ip dosed JCL-ICR mouse assessed as animal death; type: organism-based; conditions: in vivo
Summary of the method: (§8)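 Groups of ten female JCL-ICR mice given single ip dose in physiological saline; deaths followed over 7 days; LD50 (and LD10) derived by Litchfield–Wilcoxon method.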

[10] = as §7; type: organism-based; conditions: JCL-ICR, in vivo; summary of the method: as §8
[11] = Ratio of compound LD50 to streptozotocin LD50 for JCL-ICR mouse; type: ADME, organism-based; conditions: in vivo
L1210 [12] = assay: Antitumor activity against mouse L1210 cells allografted in BDF1 mouse assessed as increase in host lifespan at 50 mg/kg, ip qd for 5 days relative to control; type: functional; conditions: 120 h, route intraperitoneal; summary of the method: as §2
Mus musculus [13] = assay: Ratio of compound LD10 to streptozotocin LD10 for JCL-ICR mouse; type: ADME, organism-based; conditions: in vivo
Mus musculus [14] = assay: Toxicity in ICR mouse allografted with mouse S180A assessed as mortality at 25 mg/kg, ip qd for 5 days; type: organism-based; design: dose 25 mg/kg, route intraperitoneal; conditions: in vivo, 120 h; summary of the method: as §1
Mus musculus [15] = assay: Toxicity in BDF1 mouse allografted with mouse L1210 cells assessed as mortality at 50 mg/kg, ip qd for 5 days; type: organism-based; design: dose 50 mg/kg, route intraperitoneal; conditions: in vivo, 120 h; summary of the method: as §2
Proteus vulgaris = assay: Antibacterial activity against Proteus vulgaris AHU 1469 assessed as growth inhibition after 18 hrs by broth dilution method; type: functional; conditions: AHU 1469, 18 h
Summary of the method: (§9)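 Twofold serial dilutions in heart infusion broth. Inoculum was a 24-h heart infusion broth culture diluted 100-fold in physiological saline. Tubes incubated 30 °C for 18 h; the table footnote gives 32 °C for 24 h. MIC in µg/ml is the lowest level giving complete growth inhibition.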

Pseudomonas fluorescens = assay: Antibacterial activity against Pseudomonas fluorescens NIHJ B-254 assessed as growth inhibition after 18 hrs by broth dilution method; type: functional; conditions: NIHJ B-254, 18 h; summary of the method: as §9
Salmonella typhi = assay: Antibacterial activity against Salmonella typhi IFM 3020 assessed as growth inhibition after 18 hrs by broth dilution method; type: functional, Salmonella enterica subsp. enterica serovar Typhi; conditions: Salmonella enterica, IFM 3020, 18 h
Summary of the method: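 Twofold serial dilutions in heart infusion broth; inoculum from 24 h heart infusion broth culture diluted 100-fold in physiological saline; tubes incubated 30 °C for 18 h; MIC (µg/ml) = lowest level giving complete growth inhibition.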

Enterococcus faecalis = assay: Antibacterial activity against Streptococcus faecalis ATCC 10541 assessed as growth inhibition after 18 hrs by broth dilution method; type: functional; conditions: ATCC 10541, 18 h; summary of the method: as §9
Rattus norvegicus [16] = assay: Diabetogenic activity in Wistar rat assessed as increase in blood sugar level at 74.7 mg/kg, iv administered as single dose by glucose oxidase method; type: ADME, organism-based; design: dose 74.7 mg/kg, route intravenous; conditions: in vivo; summary of the method: as §4
Micrococcus luteus = assay: Antibacterial activity against Sarcina lutea ATCC 9341 assessed as growth inhibition after 18 hrs by broth dilution method; type: functional; conditions: ATCC 9341, 18 h; summary of the method: as §9
Bacillus subtilis = assay: Antibacterial activity against Bacillus subtilis ATCC 6633 assessed as growth inhibition after 18 hrs by broth dilution method; type: functional; conditions: ATCC 6633, 18 h; summary of the method: as §9
Escherichia coli = assay: Antibacterial activity against Escherichia coli NIHJ JC-2 assessed as growth inhibition after 18 hrs by broth dilution method; type: functional; conditions: NIHJ JC-2, 18 h; summary of the method: as §9
Staphylococcus aureus = assay: Antibacterial activity against Staphylococcus aureus FDA 209P JC-1 assessed as growth inhibition after 18 hrs by broth dilution method; type: functional; conditions: FDA 209P JC-1, 18 h; summary of the method: as §9
Klebsiella pneumoniae = assay: Antibacterial activity against Klebsiella pneumoniae ATCC 10031 assessed as growth inhibition after 18 hrs by broth dilution method; type: functional; conditions: ATCC 10031, 18 h; summary of the method: as §9
Shigella sonnei = assay: Antibacterial activity against Shigella sonnei assessed as growth inhibition after 18 hrs by broth dilution method; type: functional; summary of the method: as §9
Ehrlich [17] = assay: Antitumor activity against mouse EAC allografted in ICR mouse assessed as tumor growth at 150 mg/kg, ip qd for 5 days measured on day 7 relative to control; type: functional; conditions: route intraperitoneal; summary of the method: as §5
Mus musculus [18] = assay: Toxicity in ICR mouse allografted with mouse EAC assessed as mortality at 150 mg/kg, ip qd for 5 days; type: organism-based; design: dose 150 mg/kg, route intraperitoneal; conditions: in vivo, 120 h; summary of the method: as §6
Rattus norvegicus [19] = assay: Diabetogenic activity in Wistar rat assessed as increase in blood sugar level at 71.4 mg/kg, iv administered as single dose by glucose oxidase method; type: ADME, organism-based; design: dose 71.4 mg/kg, route intravenous; conditions: in vivo; summary of the method: as §4
Rattus norvegicus [20] = assay: Diabetogenic activity in Wistar rat assessed as increase in blood sugar level at 68 mg/kg, iv administered as single dose by glucose oxidase method; type: ADME, organism-based; design: dose 68 mg/kg, route intravenous; conditions: in vivo; summary of the method: as §4

Compound	Activity (Mus musculus [1])	T/C [3]	Activity (Rattus norvegicus [4])	T/C (Ehrlich [5])	Activity (Mus musculus [7])	T/C [8]	LD10 (Mus musculus [9])	LD50 [10]	selectivity ratio [11]	ILS at 50 mg/kg (L1210 [12])	Ratio (Mus musculus [13])	Activity (Mus musculus [14])	Activity (Mus musculus [15])	further results
CCCN(N=O)C(=O)N[C@H]1[C@H](OC)O[C@H](CO)[C@@H](O)[C@@H]1O	Non-toxic	69%	Non-toxic	72%	Non-toxic									Activity (Mus musculus [2]): Non-toxic; ILS at 100 mg/kg (L1210 [6]): 7%
CCCO[C@H]1O[C@H](CO)[C@@H](O)[C@H](O)[C@H]1NC(=O)N(C)N=O			Non-toxic	37%	Non-toxic	32%	1020 mg/kg	1470 mg/kg	2	29%	2	Non-toxic	Non-toxic	
CCO[C@@H]1O[C@H](CO)[C@@H](O)[C@H](O)[C@H]1NC(=O)N(CC)N=O	Non-toxic	59%	Non-toxic											Activity (Mus musculus [2]): Non-toxic; ILS at 100 mg/kg (L1210 [6]): 10%
CCCO[C@@H]1O[C@H](CO)[C@@H](O)[C@H](O)[C@H]1NC(=O)N(C)N=O	Non-toxic	32%					1240 mg/kg	2150 mg/kg	2	30%	2		Non-toxic	MIC (Proteus vulgaris): > 1000 µg/mL; MIC (Pseudomonas fluorescens): > 1000 µg/mL; MIC (Salmonella typhi): > 1000 µg/mL; MIC (Enterococcus faecalis): > 1000 µg/mL; Activity (Rattus norvegicus [16]): Non-toxic; MIC (Micrococcus luteus): > 1000 µg/mL; MIC (Bacillus subtilis): > 1000 µg/mL; MIC (Escherichia coli): > 1000 µg/mL; MIC (Staphylococcus aureus): > 1000 µg/mL; MIC (Klebsiella pneumoniae): > 1000 µg/mL; MIC (Shigella sonnei): > 1000 µg/mL
CCCCO[C@@H]1O[C@H](CO)[C@@H](O)[C@H](O)[C@H]1NC(=O)N(C)N=O			Non-toxic			40%	1100 mg/kg	1580 mg/kg	2	33%	2	Non-toxic	Non-toxic	T/C (Ehrlich [17]): 4%; Activity (Mus musculus [18]): Non-toxic
CCO[C@@H]1O[C@H](CO)[C@@H](O)[C@H](O)[C@H]1NC(=O)N(C)N=O						37%	1550 mg/kg	2050 mg/kg	2		2	Non-toxic		MIC (Proteus vulgaris): > 1000 µg/mL; MIC (Pseudomonas fluorescens): > 1000 µg/mL; MIC (Salmonella typhi): > 1000 µg/mL; MIC (Enterococcus faecalis): > 1000 µg/mL; Activity (Rattus norvegicus [19]): Non-toxic; MIC (Micrococcus luteus): > 1000 µg/mL; MIC (Bacillus subtilis): > 1000 µg/mL; MIC (Escherichia coli): > 1000 µg/mL; MIC (Staphylococcus aureus): > 1000 µg/mL; MIC (Klebsiella pneumoniae): > 1000 µg/mL; MIC (Shigella sonnei): > 1000 µg/mL
CCCCO[C@H]1O[C@H](CO)[C@@H](O)[C@H](O)[C@H]1NC(=O)N(CCCC)N=O	Non-toxic	80%	Non-toxic	53%	Non-toxic		410 mg/kg	660 mg/kg	2		2			
CCCN(N=O)C(=O)N[C@H]1[C@@H](OC)O[C@H](CO)[C@@H](O)[C@@H]1O	Non-toxic	55%	Non-toxic	61%	Non-toxic									
CO[C@H]1O[C@H](CO)[C@@H](O)[C@H](O)[C@H]1NC(=O)N(C)N=O						37%	1380 mg/kg	1930 mg/kg	2	35%	2	Non-toxic	Non-toxic	MIC (Proteus vulgaris): > 1000 µg/mL; MIC (Pseudomonas fluorescens): > 1000 µg/mL; T/C (Ehrlich [17]): 16%; MIC (Salmonella typhi): > 1000 µg/mL; Activity (Mus musculus [18]): Non-toxic; MIC (Enterococcus faecalis): > 1000 µg/mL; MIC (Micrococcus luteus): > 1000 µg/mL; MIC (Bacillus subtilis): > 1000 µg/mL; MIC (Escherichia coli): > 1000 µg/mL; MIC (Staphylococcus aureus): > 1000 µg/mL; MIC (Klebsiella pneumoniae): > 1000 µg/mL; Activity (Rattus norvegicus [20]): Non-toxic; MIC (Shigella sonnei): > 1000 µg/mL
CCO[C@H]1O[C@H](CO)[C@@H](O)[C@H](O)[C@H]1NC(=O)N(CC)N=O	Non-toxic	63%	Non-toxic	60%	Non-toxic									Activity (Mus musculus [2]): Non-toxic; ILS at 100 mg/kg (L1210 [6]): 14%
CCCCN(N=O)C(=O)N[C@H]1[C@H](OC)O[C@H](CO)[C@@H](O)[C@@H]1O	Non-toxic	54%	Non-toxic	52%	Non-toxic					12%			Non-toxic	
CCCCO[C@H]1O[C@H](CO)[C@@H](O)[C@H](O)[C@H]1NC(=O)N(C)N=O	Non-toxic	20%	Non-toxic				1200 mg/kg	2000 mg/kg	2	30%	2		Non-toxic	T/C (Ehrlich [17]): 16%; Activity (Mus musculus [18]): Non-toxic
